Each block holds one molecule with its values, some of them ahead of it.
Legend:
[1] = Neuroprotective activity in human MC65 cells expressing C-terminal 99 amino acids from […] assessed as reduction in intracellular amyloid beta toxicity after 4 days by MTT assay; assay type: functional, cell-based; conditions: MC65, 96 h
Method in brief: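 MC65 cells from confluent cultures were plated at 4 × 10⁵ per 35 mm dish with compounds. Tetracycline was kept present (no induction) or omitted (APP-C99 induced). After 4 days, viability was read by MTT and expressed relative to plus-tetracycline controls. EC50 was calculated from concentration–response curves.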

[2] = Neuroprotective activity in rat primary cortical neurons assessed as reduction in trophic factor withdrawal after 2 days by fluorescent live-dead assay; assay type: functional, cell-based; conditions: cerebral cortex neuron
Method in brief: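 Cortical neurons from E18 rat embryos were plated at low density (1 × 10⁶ per 35 mm dish) in serum-free DMEM/F12 with N2 supplement plus compounds. After 2 days, viability was scored with a fluorescent live-dead assay as the percentage of input cells surviving. EC50 was derived from the concentration–response curves.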

HT-22 = assay: Neuroprotective activity in mouse HT22 cells assessed as reduction in glutamate-induced oxidative stress incubated for 30 mins prior to glutamate-challenge measured after 20 hrs by MTT assay
Blood [3] = assay: Drug metabolism in BALB/c mouse blood assessed as (E)-N-(2,4-dimethylphenyl)-2,2,2-trifluoro-N'-(3-hydroxybenzyli-dene)acetohydrazide retention time at 20 mg/kg, iv administered in corn oil by LC/MS/MS analysis; assay type: ADME, organism-based; parameters: dose 20 mg/kg, route intravenous; conditions: in vivo
Method in brief: (§1)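 Mice received parent at 20 mg/kg iv, and blood was sampled 20 min later. Metabolites were identified by the same ethyl acetate extraction and LC/MS/MS workflow as for microsomes, using a polar reverse-phase column. Mass shifts were assigned to biotransformations.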

Blood [4] = assay: Drug metabolism in BALB/c mouse blood assessed as metabolite BM2 retention time at 20 mg/kg, iv administered in corn oil by LC/MS/MS analysis; assay type: ADME, organism-based; parameters: dose 20 mg/kg, route intravenous; conditions: in vivo; method in brief: as §1
Blood [5] = assay: Drug metabolism in BALB/c mouse blood assessed as metabolite BM1 retention time at 20 mg/kg, iv administered in corn oil by LC/MS/MS analysis; assay type: ADME, organism-based; parameters: dose 20 mg/kg, route intravenous; conditions: in vivo; method in brief: as §1
Blood [6] = assay: Drug metabolism in BALB/c mouse blood assessed as retention time at 20 mg/kg, iv administered in corn oil by LC/MS/MS analysis; assay type: ADME, organism-based; parameters: dose 20 mg/kg, route intravenous; conditions: in vivo; method in brief: as §1
Liver microsomes [7] = assay: Drug metabolism in human liver microsomes assessed as formation of (E)-2,2,2-trifluoro-N-(4-(hydroxymethyl)-2-methylphenyl)-N'-(3-methoxybenzylidene)acetohydrazide at 5 uM by LC/MS/MS analysis; assay type: ADME, Microsome
Method in brief: (§2)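 Parent at 5 µM was incubated with human or mouse liver microsomes, then extracted with ethyl acetate at zero time or after 5 min. Extracts were separated on a C18 reverse-phase HPLC column and analysed by LC/MS/MS in positive mode over m/z 50–1000. Metabolites were characterised from EPI-scan product ion spectra and CID pathways.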

Liver microsomes [8] = assay: Drug metabolism in human liver microsomes assessed as formation of (E)-N-(2,4-dimethylphenyl)-2,2,2-trifluoro-N'-(3-hydroxybenzyli-dene)acetohydrazide at 5 uM by LC/MS/MS analysis; assay type: ADME, Microsome; method in brief: as §2
Plasma [9] = assay: Drug metabolism in mouse plasma assessed as formation of 2,4-dimethylhydrazine at 5 uM by LC/MS/MS analysis; assay type: ADME, cell-free
Plasma [10] = assay: Drug metabolism in mouse plasma assessed as formation of 3-methoxy benzaldehyde at 5 uM by LC/MS/MS analysis; assay type: ADME, cell-free
Plasma [11] = assay: Drug metabolism in mouse plasma assessed as formation of 2,4-dimethylaniline at 5 uM by LC/MS/MS analysis; assay type: ADME, cell-free
[12] = Drug metabolism in mouse liver microsomes assessed as formation of 3-methoxy benzaldehyde at 5 uM by LC/MS/MS analysis; assay type: ADME, Microsome; method in brief: as §2
[13] = Drug metabolism in mouse liver microsomes assessed as formation of 2,4-dimethylaniline at 5 uM by LC/MS/MS analysis; assay type: ADME, Microsome; method in brief: as §2
[14] = Drug metabolism in mouse liver microsomes assessed as formation of 2,4-dimethylhydrazine at 5 uM by LC/MS/MS analysis; assay type: ADME, Microsome; method in brief: as §2
Liver microsomes [15] = assay: Drug metabolism in human liver microsomes assessed as formation of 3-methoxy benzaldehyde at 5 uM by LC/MS/MS analysis; assay type: ADME, Microsome; method in brief: as §2
Liver microsomes [16] = assay: Drug metabolism in human liver microsomes assessed as formation of 2,4-dimethylhydrazine at 5 uM by LC/MS/MS analysis; assay type: ADME, Microsome; method in brief: as §2
Liver microsomes [17] = assay: Drug metabolism in human liver microsomes assessed as formation of 2,4-dimethylaniline at 5 uM by LC/MS/MS analysis; assay type: ADME, Microsome; method in brief: as §2
[18] = Drug metabolism in mouse liver microsomes assessed as metabolite M4 retention time at 5 uM by LC/MS/MS analysis; assay type: ADME, Microsome; method in brief: as §2
[19] = Drug metabolism in mouse liver microsomes assessed as metabolite M5 retention time at 5 uM by LC/MS/MS analysis; assay type: ADME, Microsome; method in brief: as §2
[20] = Drug metabolism in mouse liver microsomes assessed as (E)-2,2,2-trifluoro-N-(4-(hydroxymethyl)-2-methylphenyl)-N'-(3-methoxybenzylidene)acetohydrazide retention time at 5 uM by LC/MS/MS analysis; assay type: ADME, Microsome; method in brief: as §2
[21] = Drug metabolism in mouse liver microsomes assessed as (E)-N'-(3,4-dihydroxybenzylidene)-N-(2,4-dimethylphenyl)-2,2,2-trifluoroacetohydrazide retention time at 5 uM by LC/MS/MS analysis; assay type: ADME, Microsome; method in brief: as §2
[22] = Drug metabolism in mouse liver microsomes assessed as (E)-N-(2,4-dimethylphenyl)-2,2,2-trifluoro-N'-(3-hydroxybenzyli-dene)acetohydrazide retention time at 5 uM by LC/MS/MS analysis; assay type: ADME, Microsome; method in brief: as §2
Liver microsomes [23] = assay: Drug metabolism in human liver microsomes assessed as retention time at 5 uM by LC/MS/MS analysis; assay type: ADME, Microsome; method in brief: as §2
[24] = Drug metabolism in mouse liver microsomes assessed as retention time at 5 uM by LC/MS/MS analysis; assay type: ADME, Microsome; method in brief: as §2
[25] = Half life in human liver microsomes at 5 uM by LC/MS/MS analysis in presence of NADPH; assay type: ADME, Microsome
Method in brief: (§3)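 Test compound at 5 µM was incubated at 37 °C with 0.5 mg/mL liver microsomes (human or mouse) in 5 mM phosphate buffer, pH 7.3, with or without 1 mM NADPH. Heat-inactivated microsomes (98 °C, 10 min) served as controls. At 0.1, 2, 5, 10 and 20 min, reactions were stopped with three volumes of ethyl acetate and centrifuged. Parent disappearance in the supernatant was followed by LC/MS/MS.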

[26] = Half life in mouse liver microsomes at 5 uM by LC/MS/MS analysis in presence of NADPH; assay type: ADME, Microsome; method in brief: as §3
[27] = Half life in BALB/c mouse blood at 20 mg/kg, orally administered in corn oil by LC/MS/MS analysis; conditions: po
[28] = Half life in BALB/c mouse brain at 20 mg/kg, orally administered in corn oil by LC/MS/MS analysis; conditions: po

- EC50 [2]: 12 nM
Structure (SMILES): Cc1ccc(N(/N=C/c2cccc(O)c2)C(=O)C(F)(F)F)c(C)c1
- EC50 [1]: 78 nM
- EC50 (HT-22): 185 nM

- EC50 [2]: 33 nM
- Retention_time (Blood [3]): 8.04 min
- Retention_time (Blood [4]): 5.54 min
- Retention_time (Blood [5]): 5.35 min
- Retention_time (Blood [6]): 9.27 min
- Drug metabolism (Liver microsomes [7]): Active
- Drug metabolism (Liver microsomes [8]): Active
- Drug metabolism (Plasma [9]): Not Active
- Drug metabolism (Plasma [10]): Not Active
- Drug metabolism (Plasma [11]): Not Active
- Drug metabolism [12]: Not Active
- Drug metabolism [13]: Not Active
- Drug metabolism [14]: Not Active
- Drug metabolism (Liver microsomes [15]): Not Active
- Drug metabolism (Liver microsomes [16]): Not Active
- Drug metabolism (Liver microsomes [17]): Not Active
- Retention_time [18]: 5.96 min
- Retention_time [19]: 6.82 min
- Retention_time [20]: 7.86 min
- Retention_time [21]: 7.6 min
- Retention_time [22]: 8.36 min
- Retention_time (Liver microsomes [23]): 10.97 min
- Retention_time [24]: 9.49 min
- half-life at 5 µM [25]: 4.5 min
- half-life at 5 µM [26]: < 4 min
- half-life [27]: 2.5 h
- half-life [28]: 2.5 h
Structure (SMILES): COc1cccc(/C=N/N(C(=O)C(F)(F)F)c2ccc(C)cc2C)c1 [J147]
- EC50 [1]: 11 nM
- EC50 (HT-22): 20 nM

- EC50 [2]: 31 nM
Structure (SMILES): Cc1ccc(N(/N=C/c2ccc(O)c(O)c2)C(=O)C(F)(F)F)c(C)c1
- EC50 [1]: 34 nM
- EC50 (HT-22): 1000 nM

- EC50 [2]: 320 nM
Structure (SMILES): COc1cccc(/C=N/N(C(=O)C(F)(F)F)c2ccc(CO)cc2C)c1
- EC50 [1]: 92 nM
- EC50 (HT-22): 180 nM

Source: ChEMBL document CHEMBL2385062, “Metabolism of a potent neuroprotective hydrazide” (Bioorg Med Chem, 2013)
